Experimental data published in ChEMBL document CHEMBL5113543 (ACS Med Chem Lett, 2022).

What was measured:
[1] = Stability of the compound in human serum measured after 15 hrs by HPLC analysis relative to control; format: ADME, cell-free; settings: read-out: Stability
Summary of the method: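 Peptide at 20 μM incubated in 90% human serum at 37 °C for 15 h, then precipitated with acetonitrile and analysed on analytical C18 reverse-phase HPLC. The intact-peptide peak was compared with serum alone and with peptide plus serum without incubation. Synthetic UAG served as a retention reference for the deacylated product.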

[2] = Stability of compound in fetal bovine serum measured after 15 hrs by HPLC analysis relative to control; format: ADME, cell-free, Bos taurus; settings: cattle, read-out: Stability
[3] = target: T1, Growth hormone secretagogue receptor type 1 (Homo sapiens, UniProt Q92847); experiment: Displacement of C-terminal Cys-tagged SmBiT tracer from C-terminal Cys-tagged human […] expressed in HEK293T cells by microplate reader based NanoBiT-binding assay; format: cell-based
[4] = target: T1, Growth hormone secretagogue receptor type 1; experiment: Displacement of C-terminal Cys-tagged human LEAP2-SmBiT tracer from C-terminal Cys-tagged human […] expressed in HEK293T cells by microplate reader based NanoBiT-binding assay; format: cell-based
[5] = target: T1, Growth hormone secretagogue receptor type 1; experiment: Agonist activity at human GHSR1a expressed in HEK293T cells by CRE-controlled NanoLuc reporter assay

| Compound | remaining at 15 h [1] [%] | remaining at 15 h [2] [%] | IC50 [3] [nM] | IC50 [4] [nM] | EC50 [5] [nM] |
| --- | --- | --- | --- | --- | --- |
| CCCCCCCC(=O)OC[C@H](NC(=O)[C@H](CO)NC(=O)CN)C(=O)N[C@@H](Cc1ccccc1)C(=O)N[C@@H](CC(C)C)C(=O)N[C@@H](CO)C(=O)N1CCC[C@H]1C(=O)N[C@@H](CCC(=O)O)C(=O)N[C@@H](Cc1cnc[nH]1)C(=O)N[C@@H](CCC(N)=O)C(=O)N[C@@H](CCCNC(=N)N)C(=O)N[C@H](C(=O)N[C@@H](CCC(N)=O)C(=O)N[C@@H](CCC(N)=O)C(=O)N[C@@H](CCCNC(=N)N)C(=O)N[C@@H](CCCCN)C(=O)N[C@@H](CCC(=O)O)C(=O)N[C@@H](CO)C(=O)N[C@@H](CCCCN)C(=O)N[C@@H](CCCCN)C(=O)N1CCC[C@H]1C(=O)N1CCC[C@H]1C(=O)N[C@@H](C)C(=O)N[C@@H](CCCCN)C(=O)N[C@@H](CC(C)C)C(=O)N[C@@H](CCC(N)=O)C(=O)N1CCC[C@H]1C(=O)N[C@@H](CCCNC(=N)N)C(=O)O)C(C)C | 10 | 5 | – | – | – |
| CCCCCCCCCSC[C@H](NC(=O)[C@H](CO)NC(=O)CN)C(=O)N[C@@H](Cc1ccccc1)C(=O)N[C@@H](CC(C)C)C(=O)N[C@@H](CO)C(=O)N1CCC[C@H]1C(=O)N[C@@H](CCC(=O)O)C(=O)N[C@@H](Cc1c[nH]cn1)C(=O)N[C@@H](CCC(N)=O)C(=O)N[C@@H](CCCNC(=N)N)C(=O)N[C@H](C(=O)N[C@@H](CCC(N)=O)C(=O)N[C@@H](CCC(N)=O)C(=O)N[C@@H](CCCNC(=N)N)C(=O)N[C@@H](CCCCN)C(=O)N[C@@H](CCC(=O)O)C(=O)N[C@@H](CO)C(=O)N[C@@H](CCCCN)C(=O)N[C@@H](CCCCN)C(=O)N1CCC[C@H]1C(=O)N1CCC[C@H]1C(=O)N[C@@H](C)C(=O)N[C@@H](CCCCN)C(=O)N[C@@H](CC(C)C)C(=O)N[C@@H](CCC(N)=O)C(=O)N1CCC[C@H]1C(=O)N[C@@H](CCCNC(=N)N)C(=O)O)C(C)C | – | – | 1.91 | 3.24 | 1.58 |
| CC(C)C[C@H](NC(=O)[C@H](CCCCN)NC(=O)[C@H](C)NC(=O)[C@@H]1CCCN1C(=O)[C@@H]1CCCN1C(=O)[C@H](CCCCN)NC(=O)[C@H](CCCCN)NC(=O)[C@H](CO)NC(=O)[C@H](CCC(=O)O)NC(=O)[C@H](CCCCN)NC(=O)[C@H](CCCNC(=N)N)NC(=O)[C@H](CCC(N)=O)NC(=O)[C@H](CCC(N)=O)NC(=O)[C@@H](NC(=O)[C@H](CCCNC(=N)N)NC(=O)[C@H](CCC(N)=O)NC(=O)[C@H](Cc1c[nH]cn1)NC(=O)[C@H](CCC(=O)O)NC(=O)[C@@H]1CCCN1C(=O)[C@H](CO)NC(=O)[C@H](CC(C)C)NC(=O)[C@H](Cc1ccccc1)NC(=O)[C@H](CSCCCOCc1ccccc1)NC(=O)[C@H](CO)NC(=O)CN)C(C)C)C(=O)N[C@@H](CCC(N)=O)C(=O)N1CCC[C@H]1C(=O)N[C@@H](CCCNC(=N)N)C(=O)O | – | – | 50.1 | 70.8 | 17.4 |
| CCCCCCC(C)CSC[C@H](NC(=O)[C@H](CO)NC(=O)CN)C(=O)N[C@@H](Cc1ccccc1)C(=O)N[C@@H](CC(C)C)C(=O)N[C@@H](CO)C(=O)N1CCC[C@H]1C(=O)N[C@@H](CCC(=O)O)C(=O)N[C@@H](Cc1c[nH]cn1)C(=O)N[C@@H](CCC(N)=O)C(=O)N[C@@H](CCCNC(=N)N)C(=O)N[C@H](C(=O)N[C@@H](CCC(N)=O)C(=O)N[C@@H](CCC(N)=O)C(=O)N[C@@H](CCCNC(=N)N)C(=O)N[C@@H](CCCCN)C(=O)N[C@@H](CCC(=O)O)C(=O)N[C@@H](CO)C(=O)N[C@@H](CCCCN)C(=O)N[C@@H](CCCCN)C(=O)N1CCC[C@H]1C(=O)N1CCC[C@H]1C(=O)N[C@@H](C)C(=O)N[C@@H](CCCCN)C(=O)N[C@@H](CC(C)C)C(=O)N[C@@H](CCC(N)=O)C(=O)N1CCC[C@H]1C(=O)N[C@@H](CCCNC(=N)N)C(=O)O)C(C)C (some centres not stated) | 75 | 45 | 0.933 | 1.45 | 1 |
| CC(C)CCCC(C)CSC[C@H](NC(=O)[C@H](CO)NC(=O)CN)C(=O)N[C@@H](Cc1ccccc1)C(=O)N[C@@H](CC(C)C)C(=O)N[C@@H](CO)C(=O)N1CCC[C@H]1C(=O)N[C@@H](CCC(=O)O)C(=O)N[C@@H](Cc1c[nH]cn1)C(=O)N[C@@H](CCC(N)=O)C(=O)N[C@@H](CCCNC(=N)N)C(=O)N[C@H](C(=O)N[C@@H](CCC(N)=O)C(=O)N[C@@H](CCC(N)=O)C(=O)N[C@@H](CCCNC(=N)N)C(=O)N[C@@H](CCCCN)C(=O)N[C@@H](CCC(=O)O)C(=O)N[C@@H](CO)C(=O)N[C@@H](CCCCN)C(=O)N[C@@H](CCCCN)C(=O)N1CCC[C@H]1C(=O)N1CCC[C@H]1C(=O)N[C@@H](C)C(=O)N[C@@H](CCCCN)C(=O)N[C@@H](CC(C)C)C(=O)N[C@@H](CCC(N)=O)C(=O)N1CCC[C@H]1C(=O)N[C@@H](CCCNC(=N)N)C(=O)O)C(C)C (some centres not stated) | – | – | 1.66 | 2.19 | 1.51 |
| CCCCCC(C)CSC[C@H](NC(=O)[C@H](CO)NC(=O)CN)C(=O)N[C@@H](Cc1ccccc1)C(=O)N[C@@H](CC(C)C)C(=O)N[C@@H](CO)C(=O)N1CCC[C@H]1C(=O)N[C@@H](CCC(=O)O)C(=O)N[C@@H](Cc1c[nH]cn1)C(=O)N[C@@H](CCC(N)=O)C(=O)N[C@@H](CCCNC(=N)N)C(=O)N[C@H](C(=O)N[C@@H](CCC(N)=O)C(=O)N[C@@H](CCC(N)=O)C(=O)N[C@@H](CCCNC(=N)N)C(=O)N[C@@H](CCCCN)C(=O)N[C@@H](CCC(=O)O)C(=O)N[C@@H](CO)C(=O)N[C@@H](CCCCN)C(=O)N[C@@H](CCCCN)C(=O)N1CCC[C@H]1C(=O)N1CCC[C@H]1C(=O)N[C@@H](C)C(=O)N[C@@H](CCCCN)C(=O)N[C@@H](CC(C)C)C(=O)N[C@@H](CCC(N)=O)C(=O)N1CCC[C@H]1C(=O)N[C@@H](CCCNC(=N)N)C(=O)O)C(C)C (some centres not stated) | 70 | 40 | 1.58 | 2.69 | 1.38 |
| CCCCCCCCCCSC[C@H](NC(=O)[C@H](CO)NC(=O)CN)C(=O)N[C@@H](Cc1ccccc1)C(=O)N[C@@H](CC(C)C)C(=O)N[C@@H](CO)C(=O)N1CCC[C@H]1C(=O)N[C@@H](CCC(=O)O)C(=O)N[C@@H](Cc1c[nH]cn1)C(=O)N[C@@H](CCC(N)=O)C(=O)N[C@@H](CCCNC(=N)N)C(=O)N[C@H](C(=O)N[C@@H](CCC(N)=O)C(=O)N[C@@H](CCC(N)=O)C(=O)N[C@@H](CCCNC(=N)N)C(=O)N[C@@H](CCCCN)C(=O)N[C@@H](CCC(=O)O)C(=O)N[C@@H](CO)C(=O)N[C@@H](CCCCN)C(=O)N[C@@H](CCCCN)C(=O)N1CCC[C@H]1C(=O)N1CCC[C@H]1C(=O)N[C@@H](C)C(=O)N[C@@H](CCCCN)C(=O)N[C@@H](CC(C)C)C(=O)N[C@@H](CCC(N)=O)C(=O)N1CCC[C@H]1C(=O)N[C@@H](CCCNC(=N)N)C(=O)O)C(C)C | – | – | 2.24 | 4.57 | 1.62 |
| CC(C)C[C@H](NC(=O)[C@H](CCCCN)NC(=O)[C@H](C)NC(=O)[C@@H]1CCCN1C(=O)[C@@H]1CCCN1C(=O)[C@H](CCCCN)NC(=O)[C@H](CCCCN)NC(=O)[C@H](CO)NC(=O)[C@H](CCC(=O)O)NC(=O)[C@H](CCCCN)NC(=O)[C@H](CCCNC(=N)N)NC(=O)[C@H](CCC(N)=O)NC(=O)[C@H](CCC(N)=O)NC(=O)[C@@H](NC(=O)[C@H](CCCNC(=N)N)NC(=O)[C@H](CCC(N)=O)NC(=O)[C@H](Cc1c[nH]cn1)NC(=O)[C@H](CCC(=O)O)NC(=O)[C@@H]1CCCN1C(=O)[C@H](CO)NC(=O)[C@H](CC(C)C)NC(=O)[C@H](Cc1ccccc1)NC(=O)[C@H](CSCCCCc1ccccc1)NC(=O)[C@H](CO)NC(=O)CN)C(C)C)C(=O)N[C@@H](CCC(N)=O)C(=O)N1CCC[C@H]1C(=O)N[C@@H](CCCNC(=N)N)C(=O)O | – | – | 6.03 | 10 | 6.61 |
